Shown are actives, neighbours in structure and some others; about 3% of the full set was active somewhere.
PGC1a acetyl inh: modulators of PGC1a acetylation | U2OS PGC1a acetylation, AlphaScreen anti-acetyl-lysine; with virally co-expressed GCN5 acetyltransferase | inhibition, % at 15.6 µM | actives 0.17% (n = 350,000);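 active = every replicate shows inhibition of at least 40%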;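 also: 0% = neutral control wells and 100% = positive control wells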
Ecoli rRNA inh: selective bacterial rRNA inhibition in E. coli; AID 720706; E. coli WT GFP vs humanized-ribosome RFP mutants, fluorescence, 24 h; hits give low values; DMSO median 0, no signal -100; GFP signal change (wild-type ribosome), % (concentration not given with the values); actives 1.6% (n = 350,000);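 active = significant combined selectivity score with lowered wild-type GFP, culture density cut under 30%, mutant RFP and density less affected; inactive = any of these conditions unmet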
Statin myotox sup: suppressors of simvastatin-induced myotoxicity in C2C12 myotubes. rescue of ATP level, % at 7.49 µM. ATP luminescence, 48 h; scaled: DMSO 0, geranylgeraniol control 100. AID 602340. actives 0.78% (n = 330,000);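 active = mean ATP rescue above about 67%, or every replicate alone reaching that limit, limit read from the data, passing the limit was not always enough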;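 also: myotubes were challenged with 10 µM simvastatin during compound exposure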
S100A4 MyoIIA: S100A4-myosin IIA interaction inhibition; P26447; S100A4/TAMRA-MyoIIA peptide fluorescence polarization; inhibition, % at 10.7 µM; actives 0.14% (n = 360,000); AID 652163;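 active = mean inhibition of at least 70% across replicates, with every replicate also reaching that level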
Target sequence (P26447 whole entry, looked up): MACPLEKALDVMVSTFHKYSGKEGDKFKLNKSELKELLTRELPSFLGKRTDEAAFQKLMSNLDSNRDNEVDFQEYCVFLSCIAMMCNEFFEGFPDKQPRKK
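Test system: S100A4 monomer protein. Medium: HEPES buffer with Ca2+, pH 7.2. Reagent: fluorescent myosin IIA peptide, 5 nM. Compound dosing: single-point compound testing. Timing: 5 min between mix addition and reading. Benchmarks: DMSO neutral and TFP positive wells.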
SIRT5 inh: sirtuin-5 (human) deacylase inhibition. Q9NXA8. Purified SirT5, succinyl-peptide AMC, trypsin-coupled fluorescence. inhibition, % at 15 µM. actives 1.1% (n = 330,000). AID 652115; in the data active = inhibition above about 15%
Target sequence (Q9NXA8 whole entry, looked up): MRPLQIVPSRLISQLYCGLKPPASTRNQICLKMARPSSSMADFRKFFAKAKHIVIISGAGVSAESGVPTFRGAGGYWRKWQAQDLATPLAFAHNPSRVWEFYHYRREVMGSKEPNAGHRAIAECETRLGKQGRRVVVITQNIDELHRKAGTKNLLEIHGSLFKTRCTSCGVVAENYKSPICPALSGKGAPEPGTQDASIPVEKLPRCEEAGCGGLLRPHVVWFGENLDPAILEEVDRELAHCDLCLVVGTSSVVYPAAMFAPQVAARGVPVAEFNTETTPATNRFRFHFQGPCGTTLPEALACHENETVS
Cneo AK release: causes C. neoformans cell lysis | adenylate kinase release luminescence, 4 h; normalised: neutral wells 0, clomiphene wells 100 | lysis activity, % at 15 µM | actives 0.2% (n = 360,000);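 active = mean lysis activity across replicates of at least 80%, whatever share of replicates individually reach that level; inactive = mean lysis activity below 80%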
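read-out = cell lysis signal | test system = log-phase Cryptococcus neoformans yeast cells | input = cells at 5 × 10^6 per mL | medium = fresh YPD growth medium | signal = luminescent adenylate kinase detection reagent | timing = 4 h at 37 °C static, read 1 h later | dosing = single dose | controls = Clomiphene as positive lysis control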
Starred values were filed as active, the others as inactive; . = not tested or not shown; ! = a repeat was not active.

SMILES	PGC1a acetyl inh	Ecoli rRNA inh	Statin myotox sup	S100A4 MyoIIA	SIRT5 inh	Cneo AK release
Cc1noc(C)c1NC(=O)N(C)C[C@H]1Oc2ccc(NS(=O)(=O)c3c(C)noc3C)cc2C(=O)N([C@@H](C)CO)C[C@H]1C	.	4	.	.	.	.
CCN(CC)c1ccc(NC(=O)CSc2nc(C)cc(=O)[nH]2)cc1	6	-14*	-6	3	-4	-2
CC(=O)c1cccc(NC(=S)NC2CCCCCCC2)c1	-2	-19	13	-6	-2	129*
CO[C@@H]1CN(C)C(=O)c2cc(NS(=O)(=O)CC(F)(F)F)ccc2OC[C@H](C)N(CC2CCCCC2)C[C@H]1C	-1	-7	9	-25	-4	0
COCCNC(=O)C[C@H]1CC[C@H]2[C@H](COc3ccc(NC(=O)Cc4ccccc4)cc3C(=O)N2C)O1	3	-3	7	9	-2	-3
Cc1ccc2nc(N/C(=N/S(=O)(=O)c3cccs3)c3ccccc3Cl)sc2c1	-10	-32*	8	-3	5	-1
Cc1ccc(S(=O)(=O)NNC2=NCCCCC2)cc1	-2	12	92*	1	.	0
COc1ccccc1OCCNC1CCCC1	-1	.	160*	.	.	4
O=C(NCCN1CCCC1)c1cc2c(c(-c3cccc(C4=CCCC4)c3)n1)[C@@H](CCO)N(CC1CC1)C2	.	4	.	.	.	.
C[C@H]1CN([C@@H](C)CO)C(=O)c2cccc(NC(=O)CCCCCC(=O)Nc3ccccc3N)c2O[C@@H]1CN(C)Cc1ccc(Oc2ccccc2)cc1	-8	5	.	-10	24*	.
COc1ccc(S(=O)(=O)N(C)C[C@@H]2OCCCC[C@@H](C)Oc3ccc(NS(=O)(=O)c4ccc(C)cc4)cc3C(=O)N([C@H](C)CO)C[C@@H]2C)cc1	3	2	-4	-6	15*	-1
O=C(CSc1nccc(=O)[nH]1)N1CCN(c2ccccc2)CC1	2	25	.	1	-1	.
C[C@@H]1CN([C@@H](C)CO)C(=O)c2cc(-c3ccccc3)cnc2O[C@@H]1CN(C)C(=O)C1CCOCC1	0	2	18	-6	-6	-3
COc1cccc(CNC(=O)C[C@@H]2CC[C@@H](NC(=O)C3CC3)[C@@H](CO)O2)c1	-6	0	-2	6	0	0
COc1ccccc1/C=N/NC(=O)COCC(=O)N/N=C/c1ccccc1OC	-9	0	-2	-7	19*	-1
COCC(=O)Nc1ccc2c(c1)C(=O)N(C)C[C@@H](OC)[C@@H](C)CN(C(=O)c1ccccc1F)[C@@H](C)CO2	7	2	-12	-51	0	-1
O=C(NCC1CCCO1)c1ccc(C(=O)NCC2CCCO2)cc1 (stereo not drawn)	-6	.	4	.	.	.
O=C(COC(=O)CC12CC3CC(CC(C3)C1)C2)Nc1cccnc1Cl	7	-24*	.	3	-3	.
CN1c2ccc(Br)cc2[C@H]2[C@H](CCN2C(=O)Cc2cccnc2)[C@H]1CO	-6	1	19	21	2	5
O=C(CCl)N(c1ccc(Cl)cc1)c1c[nH]c2ccccc12	-13	-23*	28	-6	-4	.
CCOC(=O)[C@]12CCC=C1N(Cc1ccccc1)C(=O)[C@H](CC(=O)NCCC(C)C)C2	.	-24*	.	13	2	.
[N-]=C=C1C(=S)NC(=O)[C@H]([n+]2ccccc2)[C@H]1c1ccc(Cl)cc1	-5	2	.	5	34*	4
CCCc1c(C)[nH]c2ccc(C(=O)O)cc2c1=S	16	-1	0	-5	26*	8
COc1ccc(-c2csc(NC(=O)c3cccs3)c2C(=O)O)cc1OC	.	-34*	.	2	0	.
Cc1noc(C)c1NC(=O)N[C@H]1C=C[C@@H](CC(=O)NCc2ccc(Cl)c(Cl)c2)O[C@@H]1CO	-5	2	-1	16	-3	4
CCOC(=O)C1=CN(Cc2cccc(Br)c2)S(=O)(=O)N(C)C1C (stereo not drawn)	-9	-20	-1	-2	42*	-1

Source: PubChem
